Assay results published in ChEMBL document CHEMBL3392961, “Synthesis and in vitro characterization of cinnoline and benzimidazole analogues as phosphodiesterase 10A inhibitors” (Bioorg Med Chem Lett, 2015).

Tests used:
[1] = target: cAMP and cAMP-inhibited cGMP 3',5'-cyclic phosphodiesterase 10A (Homo sapiens, UniProt Q9Y233); experiment: Inhibition of human recombinant PDE10A catalytic domain pre-incubated for 5 mins before [3H]cAMP substrate addition and measured 20 mins post substrate addition by scintillation proximity assay
[2] = target: cGMP-inhibited 3',5'-cyclic phosphodiesterase 3A (Homo sapiens, UniProt Q14432); experiment: Inhibition of human recombinant PDE3A pre-incubated for 5 mins before [3H]cAMP substrate addition and measured 20 mins post substrate addition by scintillation proximity assay
How it was run: (§1)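 Scintillation proximity assay on a fixed amount of recombinant human PDE enzyme, run across varying inhibitor concentrations. The tritiated cyclic nucleotide substrate was used at 1/3 of Km. Background was subtracted, counts were plotted against inhibitor concentration, and IC50 was fitted by non-linear regression. Values are mean ± SD from at least three experiments.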

[3] = target: cGMP-inhibited 3',5'-cyclic phosphodiesterase 3B (Homo sapiens, UniProt Q13370); experiment: Inhibition of human recombinant PDE3B pre-incubated for 5 mins before [3H]cAMP substrate addition and measured 20 mins post substrate addition by scintillation proximity assay; how it was run: as §1
[4] = target: 3',5'-cyclic-AMP phosphodiesterase 4A (Homo sapiens, UniProt P27815); experiment: Inhibition of human recombinant PDE4A pre-incubated for 5 mins before [3H]cAMP substrate addition and measured 20 mins post substrate addition by scintillation proximity assay; how it was run: as §1
[5] = target: 3',5'-cyclic-AMP phosphodiesterase 4B (Homo sapiens, UniProt Q07343); experiment: Inhibition of human recombinant PDE4B pre-incubated for 5 mins before [3H]cAMP substrate addition and measured 20 mins post substrate addition by scintillation proximity assay; how it was run: as §1
Sequence of 3',5'-cyclic-AMP phosphodiesterase 4B (Q07343 whole entry): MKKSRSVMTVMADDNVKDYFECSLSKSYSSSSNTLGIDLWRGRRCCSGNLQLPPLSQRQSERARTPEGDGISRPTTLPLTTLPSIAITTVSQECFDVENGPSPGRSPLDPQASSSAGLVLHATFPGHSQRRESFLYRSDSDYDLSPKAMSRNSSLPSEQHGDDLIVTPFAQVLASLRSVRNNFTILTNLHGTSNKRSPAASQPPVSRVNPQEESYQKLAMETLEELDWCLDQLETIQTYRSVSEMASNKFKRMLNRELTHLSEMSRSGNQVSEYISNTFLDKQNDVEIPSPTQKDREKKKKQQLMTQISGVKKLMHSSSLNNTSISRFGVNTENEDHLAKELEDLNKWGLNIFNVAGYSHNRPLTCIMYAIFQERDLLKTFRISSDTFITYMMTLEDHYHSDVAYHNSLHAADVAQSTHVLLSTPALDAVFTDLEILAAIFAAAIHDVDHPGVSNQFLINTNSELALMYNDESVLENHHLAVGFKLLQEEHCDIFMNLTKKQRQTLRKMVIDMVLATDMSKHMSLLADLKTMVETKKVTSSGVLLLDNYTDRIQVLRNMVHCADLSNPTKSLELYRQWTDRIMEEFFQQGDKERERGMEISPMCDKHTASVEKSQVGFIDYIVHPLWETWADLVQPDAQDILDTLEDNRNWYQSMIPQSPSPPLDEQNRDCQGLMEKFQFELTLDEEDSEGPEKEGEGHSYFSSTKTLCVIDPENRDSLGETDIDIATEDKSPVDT

Sequence of cGMP-inhibited 3',5'-cyclic phosphodiesterase 3A (Q14432 whole entry): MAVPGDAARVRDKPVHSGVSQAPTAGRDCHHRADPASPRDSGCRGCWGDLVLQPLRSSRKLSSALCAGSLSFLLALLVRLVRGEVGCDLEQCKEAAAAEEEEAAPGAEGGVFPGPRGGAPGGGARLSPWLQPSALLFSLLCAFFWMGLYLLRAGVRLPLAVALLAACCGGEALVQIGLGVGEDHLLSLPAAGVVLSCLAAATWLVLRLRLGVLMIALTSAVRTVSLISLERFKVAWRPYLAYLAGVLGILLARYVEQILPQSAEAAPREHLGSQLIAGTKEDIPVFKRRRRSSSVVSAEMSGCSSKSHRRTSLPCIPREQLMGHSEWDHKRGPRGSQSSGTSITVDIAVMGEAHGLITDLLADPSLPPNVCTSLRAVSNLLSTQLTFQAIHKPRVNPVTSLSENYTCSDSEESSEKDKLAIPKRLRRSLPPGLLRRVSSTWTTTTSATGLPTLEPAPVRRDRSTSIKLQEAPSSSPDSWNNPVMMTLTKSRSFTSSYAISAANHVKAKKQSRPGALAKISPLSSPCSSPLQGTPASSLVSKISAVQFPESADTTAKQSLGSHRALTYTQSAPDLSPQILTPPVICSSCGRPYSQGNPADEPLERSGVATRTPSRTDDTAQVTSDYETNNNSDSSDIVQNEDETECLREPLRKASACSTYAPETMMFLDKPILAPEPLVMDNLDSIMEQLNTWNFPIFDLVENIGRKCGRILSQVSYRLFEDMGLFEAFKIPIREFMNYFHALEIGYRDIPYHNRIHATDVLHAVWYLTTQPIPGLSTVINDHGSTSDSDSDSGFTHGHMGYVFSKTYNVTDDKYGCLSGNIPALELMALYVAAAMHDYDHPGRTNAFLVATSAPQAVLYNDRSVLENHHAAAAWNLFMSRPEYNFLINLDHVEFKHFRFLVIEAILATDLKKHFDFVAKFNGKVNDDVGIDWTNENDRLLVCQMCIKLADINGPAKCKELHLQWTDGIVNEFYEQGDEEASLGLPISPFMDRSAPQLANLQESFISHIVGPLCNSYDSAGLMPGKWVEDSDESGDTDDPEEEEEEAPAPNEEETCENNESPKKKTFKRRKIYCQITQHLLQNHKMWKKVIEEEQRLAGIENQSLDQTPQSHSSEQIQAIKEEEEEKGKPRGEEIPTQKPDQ
Sequence of cAMP and cAMP-inhibited cGMP 3',5'-cyclic phosphodiesterase 10A (Q9Y233 whole entry, the tested form may be a part): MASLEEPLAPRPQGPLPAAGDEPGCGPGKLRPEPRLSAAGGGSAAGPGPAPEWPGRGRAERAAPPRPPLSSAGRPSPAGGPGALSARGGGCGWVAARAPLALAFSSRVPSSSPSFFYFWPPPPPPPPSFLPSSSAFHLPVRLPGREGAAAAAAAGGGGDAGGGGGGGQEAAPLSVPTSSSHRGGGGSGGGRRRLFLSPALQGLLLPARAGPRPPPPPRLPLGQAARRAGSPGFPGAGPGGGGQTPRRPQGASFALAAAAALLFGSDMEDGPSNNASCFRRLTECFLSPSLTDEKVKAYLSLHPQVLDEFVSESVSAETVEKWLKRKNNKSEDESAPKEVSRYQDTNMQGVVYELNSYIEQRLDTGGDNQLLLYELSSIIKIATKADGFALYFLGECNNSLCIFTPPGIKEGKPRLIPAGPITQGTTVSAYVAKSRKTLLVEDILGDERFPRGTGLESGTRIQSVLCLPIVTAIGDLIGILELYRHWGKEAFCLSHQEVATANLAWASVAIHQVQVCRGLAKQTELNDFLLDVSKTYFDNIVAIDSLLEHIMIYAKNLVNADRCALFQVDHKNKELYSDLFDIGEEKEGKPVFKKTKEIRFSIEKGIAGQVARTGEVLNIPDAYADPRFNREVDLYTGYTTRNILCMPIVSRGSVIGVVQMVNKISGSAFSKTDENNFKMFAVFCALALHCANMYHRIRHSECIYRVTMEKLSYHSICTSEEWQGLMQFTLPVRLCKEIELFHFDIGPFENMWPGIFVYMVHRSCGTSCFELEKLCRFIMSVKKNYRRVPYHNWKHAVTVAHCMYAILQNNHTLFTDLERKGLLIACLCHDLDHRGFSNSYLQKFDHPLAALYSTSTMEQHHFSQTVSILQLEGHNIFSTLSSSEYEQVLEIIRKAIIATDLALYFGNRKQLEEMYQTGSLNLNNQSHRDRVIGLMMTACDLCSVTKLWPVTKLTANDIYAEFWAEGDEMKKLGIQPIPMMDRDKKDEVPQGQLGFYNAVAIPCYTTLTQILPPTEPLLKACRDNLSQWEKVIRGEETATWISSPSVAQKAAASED
Sequence of cGMP-inhibited 3',5'-cyclic phosphodiesterase 3B (Q13370 whole entry): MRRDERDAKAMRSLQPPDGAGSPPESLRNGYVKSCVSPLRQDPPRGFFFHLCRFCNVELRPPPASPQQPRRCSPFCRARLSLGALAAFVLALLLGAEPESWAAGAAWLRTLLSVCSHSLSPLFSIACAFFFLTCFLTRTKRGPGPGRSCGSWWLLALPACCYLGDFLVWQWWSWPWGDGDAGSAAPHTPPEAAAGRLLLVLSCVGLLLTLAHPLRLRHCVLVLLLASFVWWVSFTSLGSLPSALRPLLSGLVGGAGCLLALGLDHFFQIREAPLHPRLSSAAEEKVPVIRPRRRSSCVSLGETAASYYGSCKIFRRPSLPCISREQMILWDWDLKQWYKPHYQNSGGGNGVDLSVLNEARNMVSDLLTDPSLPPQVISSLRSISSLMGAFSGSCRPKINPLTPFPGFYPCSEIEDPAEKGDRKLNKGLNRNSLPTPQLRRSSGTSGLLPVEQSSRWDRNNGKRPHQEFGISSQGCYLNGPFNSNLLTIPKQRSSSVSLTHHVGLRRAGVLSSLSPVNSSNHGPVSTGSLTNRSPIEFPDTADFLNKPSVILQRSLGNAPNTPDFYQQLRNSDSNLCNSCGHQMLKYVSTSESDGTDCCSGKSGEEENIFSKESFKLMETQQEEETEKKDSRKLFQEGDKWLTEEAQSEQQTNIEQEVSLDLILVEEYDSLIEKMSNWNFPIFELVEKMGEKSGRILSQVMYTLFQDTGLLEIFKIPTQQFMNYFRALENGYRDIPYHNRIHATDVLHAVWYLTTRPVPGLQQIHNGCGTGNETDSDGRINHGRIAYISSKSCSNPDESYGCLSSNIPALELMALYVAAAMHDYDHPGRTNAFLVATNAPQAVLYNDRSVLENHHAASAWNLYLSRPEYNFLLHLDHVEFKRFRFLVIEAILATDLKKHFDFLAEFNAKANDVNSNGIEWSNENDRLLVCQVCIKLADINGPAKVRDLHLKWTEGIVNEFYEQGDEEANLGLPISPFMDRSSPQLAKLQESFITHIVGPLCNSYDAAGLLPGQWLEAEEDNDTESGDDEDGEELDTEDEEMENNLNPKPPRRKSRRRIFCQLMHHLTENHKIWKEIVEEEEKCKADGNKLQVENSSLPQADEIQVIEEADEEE
Sequence of 3',5'-cyclic-AMP phosphodiesterase 4A (P27815 whole entry): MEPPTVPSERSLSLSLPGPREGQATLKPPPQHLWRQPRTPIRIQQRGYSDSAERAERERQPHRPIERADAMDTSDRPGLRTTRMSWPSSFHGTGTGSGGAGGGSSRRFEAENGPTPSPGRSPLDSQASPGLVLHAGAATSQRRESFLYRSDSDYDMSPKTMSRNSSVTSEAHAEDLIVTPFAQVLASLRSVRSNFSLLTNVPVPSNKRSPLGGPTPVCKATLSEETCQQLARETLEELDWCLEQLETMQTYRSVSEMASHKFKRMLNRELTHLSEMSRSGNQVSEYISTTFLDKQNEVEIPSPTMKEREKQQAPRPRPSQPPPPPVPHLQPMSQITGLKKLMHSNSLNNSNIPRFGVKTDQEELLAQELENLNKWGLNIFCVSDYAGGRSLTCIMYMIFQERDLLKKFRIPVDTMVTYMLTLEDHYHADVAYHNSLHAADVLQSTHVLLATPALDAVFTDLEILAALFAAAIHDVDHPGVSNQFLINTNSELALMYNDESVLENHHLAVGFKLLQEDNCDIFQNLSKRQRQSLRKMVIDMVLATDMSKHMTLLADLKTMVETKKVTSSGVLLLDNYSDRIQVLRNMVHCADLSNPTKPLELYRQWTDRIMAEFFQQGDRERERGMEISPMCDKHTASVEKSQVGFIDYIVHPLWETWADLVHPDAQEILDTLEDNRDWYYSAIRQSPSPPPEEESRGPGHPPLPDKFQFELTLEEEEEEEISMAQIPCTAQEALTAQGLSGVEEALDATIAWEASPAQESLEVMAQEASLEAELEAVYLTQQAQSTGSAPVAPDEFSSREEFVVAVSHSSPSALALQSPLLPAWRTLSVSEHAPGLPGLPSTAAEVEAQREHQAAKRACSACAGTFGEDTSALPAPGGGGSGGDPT

Row | SMILES | IC50 ([1]; read-out: IC50) | further results
1 | Cc1cc(-c2cnnc3ccccc23)cnc1N1CCC(O)(c2ccc(F)nc2)CC1 |  | IC50 [1]: Not Active
2 | COc1cc2nncc(-c3ccc(N4CCC(C)(O)CC4)nc3)c2cc1OC | 0.0184 µM | 
3 | COc1cc2c(-c3ccc(N4CCC(C)(O)CC4)nc3)cnnc2cc1OCc1ccccc1 | 4.25 µM | 
4 | COc1cc2nncc(-c3ccc(N4CCC(O)(c5cccnc5)CC4)nc3)c2cc1OC | 0.014 µM | 
5 | COc1cc2c(-c3ccc(N4CCC(O)(c5cccnc5)CC4)nc3)cnnc2cc1OCc1ccccc1 | 1.55 µM | 
6 | COc1cc2c(-c3ccc(N4CCC(C)(O)CC4)nc3)cnnc2cc1O | 10.8 µM | 
7 | COc1cc2c(-c3ccc(N4CCC(O)(c5cccnc5)CC4)nc3)cnnc2cc1O | 6.62 µM | 
8 | COc1cc2nncc(-c3cnc(N4CCC(O)(c5cccnc5)CC4)c(C)c3)c2cc1OC | 0.00152 µM | IC50 [2]: 3.07 µM; IC50 [3]: 4.11 µM; IC50 [4]: 7.83 µM; IC50 [5]: 8.73 µM
9 | COc1cc2nncc(-c3cnc(N4CCC(O)(c5ccc(F)nc5)CC4)c(C)c3)c2cc1OC | 0.00286 µM | IC50 [2]: 3.7 µM; IC50 [3]: 6.54 µM; IC50 [4]: 25.4 µM; IC50 [5]: 30.6 µM
10 | Cc1cc(-c2cnnc3cc4c(cc23)OCO4)cnc1N1CCC(O)(c2ccc(F)nc2)CC1 |  | IC50 [1]: Not Active
11 | COc1cc2nncc(-c3cnc(N4CCC(O)(c5ccc(Cl)nc5)CC4)c(C)c3)c2cc1OC | 0.0098 µM | 
12 | COc1cc2c(-c3cnc(N4CCC(O)(c5ccc(F)nc5)CC4)c(C)c3)cnnc2cc1OCc1ccccc1 | 0.35 µM | 
13 | COc1cc2nncc(-c3cnc(N4CCC(O)(c5cccnc5)CC4)c(Cl)c3)c2cc1OC | 0.00552 µM | 
14 | COc1cc2c(-c3cnc(N4CCC(O)(c5ccc(F)nc5)CC4)c(C)c3)cnnc2cc1OCc1ccc2ccccc2n1 | 0.518 µM | 
15 | COc1cc2c(-c3cnc(N4CCC(O)(c5ccc(F)nc5)CC4)c(C)c3)cnnc2cc1OCCCF | 0.0793 µM | 
16 | Cn1c(C(=O)c2ccc(Oc3ncccc3-c3ccccc3)cc2)nc2ccccc21 | 0.0186 µM | 
17 | COc1ccc(-c2cccnc2Oc2ccc(C(=O)c3nc4ccccc4n3C)cc2)cc1 | 0.008 µM | 
18 | Cn1c(C(=O)c2ccc(Oc3ncccc3-c3cccnc3)cc2)nc2ccccc21 | 0.00373 µM | IC50 [2]: 167 µM; IC50 [3]: 234 µM; IC50 [4]: 40.3 µM; IC50 [5]: 25.9 µM
19 | Cn1c(C(=O)c2ccc(Oc3ncccc3C(=O)c3ccccc3)cc2)nc2ccccc21 |  | IC50 [1]: Not Active
20 | COc1ccc(C(=O)c2cccnc2Oc2ccc(C(=O)c3nc4ccccc4n3C)cc2)cc1 |  | IC50 [1]: Not Active
21 | CC(=O)N1CCC(C(=O)c2cccnc2Oc2ccc(C(=O)c3nc4ccccc4n3C)cc2)CC1 | > 1.9 µM | 
